Measurements reported in the array DNA melting data of Ke et al. (doi:10.1101/2024.01.08.574731).

How the values were obtained:
[1] = melting temperature; fluorescence melt of hairpins on a sequencing array, two-state fit, raised by 9.35 °C to match UV melts; settings: sodium 0.088 M
How it was run: (§1)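 Bootstrapped two-state fits yielded melting temperature and folding enthalpy for library hairpins. Cy3 fluorescence, with annealed Cy3 and quencher oligos, was imaged on a sequenced MiSeq flow cell in 50 mM Na-HEPES pH 8.0, 25 mM NaCl in 2.5 °C steps up to 60 °C, and normalised to pre-quench Cy3 and to control constructs. Four replicates were combined by inverse variance, and fitted temperatures were raised by 9.35 °C to match UV melts.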

[2] = folding enthalpy; higher = less favourable; fluorescence melt of hairpins on a sequencing array, two-state fit; settings: sodium 0.088 M
How it was run: as §1

Sequence | Tm [1] [°C] | folding enthalpy [2] [kcal/mol]
GGACCACGAAAGTGTTCC (((.(((....))).))) | 49.4 | -24.8
GGACCAGGAAACTAGTCC ((((.((....)).)))) | 36.4 | -26.9
GGACCCGAAAGGGCGTCC ((((((....)))..))) | 49.1 | -16.7
GGACCCGAAAGGGCTTCC ((((((....)))..))) | 40.6 | -17
GGACCCGAAAGGGGTTCC ((((((....)))..))) | 48.3 | -15
GGACCCGAAAGGGTTCC ((((((....))).))) | 59.7 | -16.8
GGACCCGGAAACAGGCCC ((.((.(....).)).)) | 29 | -16.9
GGACCGCGAAAGCGTTCC (((.(((....))).))) | 53.1 | -20.9
GGACCGGGAAACCGATCC (((.(((....))).))) | 48 | -35.7
GGACGACGAAAGTCATCC (((.(((....))).))) | 48.8 | -23.5
GGACGACGAAAGTCTCC (((.(((....)))))) | 47 | -27.1
GGACGAGGAAACCCGTCC (((((.(....).))))) | 54.2 | -39.1
GGACGCGAAAGCGACTCC ((((((....)))..))) | 46.2 | -11.6
GGACGCGAAAGCGCTCC ((((((....))).))) | 54.9 | -20.5
GGACGCGAAAGCGGTTCC ((((((....)))..))) | 45.7 | -11.6
GGACGCGAAAGCGTTTCC ((((((....)))..))) | 36.4 | -9.28
GGACGCGGAAACACGCCC ((.((.(....).)).)) | 34.3 | -18.9
GGACGCGGAAACGCATCC (((.(((....))).))) | 48.9 | -26.3
GGACGCGGAAACGCGCCC ((.((((....)))).)) | 61.8 | -18.6
GGACGCTCGAAAGAGTCC (((..(((....)))))) | 46.5 | -22.1
GGACGGCCGAAAGGCTCC (((..(((....)))))) | 34.1 | -10.8
GGACGGCGAAAGCCTCC (((.(((....)))))) | 53.5 | -16.4
GGACGGTCGAAAGACTCC (((..(((....)))))) | 29.5 | -12.2

Sequence | Tm [1] [°C] | folding enthalpy [2] [kcal/mol]
GGACGTCGAAAGACTTCC (((.(((....))).))) | 48.1 | -29.9
GGACGTGCGAAAGCATCC (((..(((....)))))) | 30.6 | -9.73
GGACGTGGAAACACGCCC ((.((((....)))).)) | 53 | -35.7
GGACGTGGAAACGCGTTC (.(((.(....).))).) | 44.3 | -24.2
GGACTAGGAAACCAGTCC (((((.(....).))))) | 44.8 | -31
GGACTAGGAAACTGGTTC (.((.((....)).)).) | 29.8 | -13.1
GGACTCACGAAAGTGTCC (((..(((....)))))) | 41.5 | -19.3
GGACTCCGAAAGGAATCC (((.(((....))).))) | 47.3 | -30.5
GGACTCCGAAAGGATCC (((.(((....)))))) | 46.9 | -24.5
GGACTCGAAAGAGAGTCC ((((((....)))..))) | 54.5 | -40.5
GGACTCGAAAGAGCCTCC ((((((....)))..))) | 42.7 | -16.9
GGACTCGAAAGAGCTTCC ((((((....)))..))) | 35.3 | -18.9
GGACTCGAAAGAGTATCC ((((((....)))..))) | 33.3 | -13.8
GGACTCGGAAACAAGTCC (((((.(....).))))) | 42.2 | -27.8
GGACTGACGAAAGTCTCC (((..(((....)))))) | 28.6 | -9.45
GGACTGGGAAACCAGTTC (.(((((....))))).) | 50.6 | -28.6
GGACTGGGAAACCGGTTC (.((.((....)).)).) | 37.5 | -25.5
GGACTTCGAAAGAACTCC (((.(((....))).))) | 29.6 | -13.2
GGACTTGAAAAAGTCC ((((((....)))))) | 58.2 | -41.9
GGACTTGCGAAAGCATCC (((..(((....)))))) | 26.3 | -9.43
GGACTTGGAAACAAGCCC ((.((((....)))).)) | 46.1 | -31
GGAGAACGAAAGTTTCC (((.(((....)))))) | 33.4 | -19.7
GGAGAAGGAAACTTTTCC (((.(((....))).))) | 31.1 | -26.2
